According to ChEMBL document CHEMBL4033715, “Optimization and biological evaluation of 2-aminobenzothiazole derivatives as Aurora B kinase inhibitors” (Bioorg Med Chem, 2017):
The source made the active and inactive calls. The rule behind the calls is not given here.

How the values were obtained:
Aurora kinase B [1] = biological target: T1, Aurora kinase B (Homo sapiens, UniProt Q96GD4); test: Inhibition of recombinant full length human N-terminal GST-tagged Aurora B expressed in baculovirus infected Sf9 cells using myelin basic protein as substrate after 60 mins by ADP-Glo luminescence assay
T1 sequence (Q96GD4 whole entry): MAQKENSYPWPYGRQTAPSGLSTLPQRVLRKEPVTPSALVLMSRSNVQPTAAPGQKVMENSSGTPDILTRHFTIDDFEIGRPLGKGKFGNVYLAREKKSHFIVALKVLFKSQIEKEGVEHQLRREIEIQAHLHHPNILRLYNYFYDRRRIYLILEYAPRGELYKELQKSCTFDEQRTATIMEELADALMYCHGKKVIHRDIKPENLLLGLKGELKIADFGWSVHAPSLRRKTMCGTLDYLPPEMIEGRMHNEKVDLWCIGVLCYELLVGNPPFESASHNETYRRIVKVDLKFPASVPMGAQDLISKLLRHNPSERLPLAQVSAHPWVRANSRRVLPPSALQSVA
Summary of the method: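 ADP-Glo assay with purified active Aurora B, myelin basic protein substrate, 10 µM ATP, 60 min kinase reaction at room temperature followed by luminescence detection. IC50 determined for compounds exceeding 50% inhibition relative to staurosporine, calculated by curve fitting.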

[2] = biological target: T2, Aurora kinase A (Homo sapiens) (UniProt O14965); test: Inhibition of recombinant full length human N-terminal GST-tagged Aurora A expressed in baculovirus infected Sf9 cells at 1 uM using myelin basic protein as substrate after 60 mins by ADP-Glo luminescence assay relative to control
T2 sequence (whole entry): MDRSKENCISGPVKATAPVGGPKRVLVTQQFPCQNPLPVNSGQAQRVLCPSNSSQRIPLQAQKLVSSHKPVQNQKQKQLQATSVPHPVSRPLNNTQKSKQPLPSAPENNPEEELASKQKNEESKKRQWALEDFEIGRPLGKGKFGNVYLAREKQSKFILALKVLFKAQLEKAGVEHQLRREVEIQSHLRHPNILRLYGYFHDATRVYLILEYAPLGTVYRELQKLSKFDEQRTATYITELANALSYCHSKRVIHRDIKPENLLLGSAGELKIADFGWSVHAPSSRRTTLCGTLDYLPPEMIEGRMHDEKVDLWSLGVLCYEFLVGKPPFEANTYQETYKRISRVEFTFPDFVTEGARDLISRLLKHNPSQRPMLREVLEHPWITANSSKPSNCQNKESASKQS
Summary of the method: (§1)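 Purified active Aurora A or Aurora B with myelin basic protein substrate and 10 µM ATP; compounds dissolved in DMSO and tested at a single concentration (10 µM screen, or 1 µM). Reaction 60 min at room temperature, then ADP-Glo reagent 30 min and detection reagent 30 min; luminescence read. Inhibition expressed relative to 10 µM staurosporine.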

Aurora kinase B [3] = biological target: T1, Aurora kinase B; test: Inhibition of recombinant full length human N-terminal GST-tagged Aurora B expressed in baculovirus infected Sf9 cells at 1 uM using myelin basic protein as substrate after 60 mins by ADP-Glo luminescence assay relative to control; summary of the method: as §1
Aurora kinase B [4] = biological target: T1, Aurora kinase B; test: Inhibition of recombinant full length human N-terminal GST-tagged Aurora B expressed in baculovirus infected Sf9 cells at 10 uM using myelin basic protein as substrate after 60 mins by ADP-Glo luminescence assay relative to control; summary of the method: as §1
Aurora kinase B [5] = biological target: T1, Aurora kinase B; test: Inhibition of Aurora B in human HeLa cells assessed as reduction in histone H3 phosphorylation at Ser10 residue after 1 hr by Western blot analysis; format: cell-based
Summary of the method: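 HeLa cells synchronized in mitosis by a 16 h Monastrol block, then released into Monastrol-free medium containing inhibitor at graded concentrations; Hesperadin 5 µM and DMSO as references. Cells harvested 1 h after release, lysed in RIPA with protease/phosphatase inhibitors, 20 µg protein resolved on 8~15% SDS-PAGE. Immunoblotted for phospho-H3S10, total histone H3, α-tubulin and Aurora B.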

HeLa [6] = test: Cell cycle arrest in human HeLa cells assessed as increase in accumulation at G2/M phase at 50 uM after 24 hrs by propidium iodide staining based flow cytometry relative to control; format: functional
Summary of the method: (§2)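 HeLa cells seeded the day before and exposed to inhibitor (10 or 50 µM) or DMSO for 24 h, harvested non-enzymatically, fixed in cold 70% EtOH at 4 °C for 2 h, stained with PI/Triton X-100 solution containing RNase A (25 °C, 20 min, dark). Cell cycle distribution was measured by flow cytometry, and the G2/M percentage was compared with DMSO.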

HeLa [7] = test: Cell cycle arrest in human HeLa cells assessed as accumulation at G2/M phase at 50 uM after 24 hrs by propidium iodide staining based flow cytometry (reference value: 12 %); format: functional; summary of the method: as §2
[8] = biological target: T2, Aurora kinase A (Homo sapiens); test: Inhibition of recombinant full length human N-terminal GST-tagged Aurora A expressed in baculovirus infected Sf9 cells at 10 uM using myelin basic protein as substrate after 60 mins by ADP-Glo luminescence assay relative to control; summary of the method: as §1

Row | Compound | IC50 (Aurora kinase B [1]) | inhibition [2] | inhibition (Aurora kinase B [3]) | inhibition (Aurora kinase B [4]) | inhibition [8] | other results
1 | S=C(Nc1ccc(Cl)cc1)Nc1ccc(CNc2nc3ccc(OCCN4CCOCC4)cc3s2)cc1 | 0.11 µM | 3% | 94% | – | – | –
2 | O=C(Nc1ccc(Cl)c(Cl)c1)n1ccc(CNc2nc3ccc(OCCN4CCOCC4)cc3s2)n1 | – | – | – | 46% | – | –
3 | O=C(Nc1ccccc1)n1ccc(CNc2nc3ccc(OCCN4CCOCC4)cc3s2)n1 | – | – | – | 12% | – | –
4 | O=S(=O)(Nc1ccc(CNc2nc3ccc(OCCN4CCOCC4)cc3s2)cc1)c1ccc(Cl)cc1 | – | – | – | 28% | inactive | –
5 | O=C(Nc1ccc(F)cc1)n1ccc(CNc2nc3ccc(OCCN4CCOCC4)cc3s2)n1 | – | – | – | 5% | – | –
6 | O=C(Nc1ccc(Cl)cc1)Nc1ccc(CNc2nc3ccc(OCCN4CCCCC4)cc3s2)cc1 | 2.3 µM | inactive | 5% | – | – | –
7 | O=C(Nc1ccc(CNc2nc3ccc(OCCN4CCOCC4)cc3s2)cc1)c1ccc(Cl)cc1 | 3 µM | – | – | 59% | inactive | –
8 | O=C(Nc1ccc(CNc2nc3ccc(OCCN4CCOCC4)cc3s2)cc1)c1ccccc1 | – | – | – | 25% | inactive | –
9 | O=S(=O)(Nc1ccc(CNc2nc3ccc(OCCN4CCOCC4)cc3s2)cc1)c1ccccc1 | – | – | – | 16% | inactive | –
10 | O=C(Nc1ccc(Br)cc1)n1ccc(CNc2nc3ccc(OCCN4CCOCC4)cc3s2)n1 | – | – | – | 31% | – | –
11 | COc1ccc(C(=O)Nc2ccc(CNc3nc4ccc(OCCN5CCOCC5)cc4s3)cc2)cc1 | 0.7 µM | – | – | 85% | inactive | –
12 | CN(C)CCOc1ccc2nc(NCc3ccc(NC(=O)Nc4ccc(Cl)cc4)cc3)sc2c1 | 0.32 µM | inactive | 65% | – | – | –
13 | O=C(Nc1ccccc1CNc1nc2ccc(OCCN3CCOCC3)cc2s1)c1ccccc1 | – | – | – | inactive | inactive | –
14 | O=C(Nc1ccc(Cl)cc1)n1ccc(CNc2nc3ccc(OCCN4CCOCC4)cc3s2)n1 | – | – | – | 31% | – | –
15 | COc1ccc(NC(=S)Nc2ccc(CNc3nc4ccc(OCCN5CCOCC5)cc4s3)cc2)cc1 | 0.36 µM | inactive | 72% | – | – | –
16 | O=S(=O)(Nc1ccc(CNc2nc3ccc(OCCN4CCOCC4)cc3s2)cc1)c1ccc(F)cc1 | – | – | – | 30% | inactive | –

Further lines, with some results ahead:

Row | IC50 (Aurora kinase B [1]) | inhibition [2] | inhibition (Aurora kinase B [3]) | inhibition (Aurora kinase B [4]) | inhibition [8] | Compound | other results
17 | 0.25 µM | inactive | 79% | – | – | COc1ccc(NC(=O)Nc2ccc(CNc3nc4ccc(OCCN5CCOCC5)cc4s3)cc2)cc1 | –
18 | 1 µM | inactive | 33% | – | – | O=C(Nc1cccc(Cl)c1)Nc1cccc(CNc2nc3ccc(OCCN4CCOCC4)cc3s2)c1 | –
19 | 0.09 µM | 9% | 83% | – | – | O=C(Nc1ccc(Br)cc1)Nc1ccc(CNc2nc3ccc(OCCN4CCOCC4)cc3s2)cc1 | inhibition (Aurora kinase B [5]): Dose-dependent effect; fold change (FC) (HeLa [6]): >2
20 | 0.12 µM | inactive | 100% | – | – | O=C(Nc1ccc(Cl)cc1)Nc1ccc(CNc2nc3ccc(OCCN4CCOCC4)cc3s2)cc1 | inhibition (Aurora kinase B [5]): Dose-dependent effect; Activity (HeLa [7]): 17%
21 | – | – | – | 17% | inactive | O=C(Nc1cccc(CNc2nc3ccc(OCCN4CCOCC4)cc3s2)c1)c1ccc([N+](=O)[O-])cc1 | –
22 | – | – | – | 24% | inactive | O=C(Nc1cccc(CNc2nc3ccc(OCCN4CCOCC4)cc3s2)c1)c1ccccc1 | –
23 | 1.4 µM | – | – | 91% | inactive | O=C(Nc1ccc(CNc2nc3ccc(OCCN4CCOCC4)cc3s2)cc1)c1cccc(Cl)c1 | –
24 | 0.27 µM | 2% | 77% | – | – | O=C(Nc1ccc(CNc2nc3ccc(OCCN4CCOCC4)cc3s2)cc1)Nc1ccc(Cl)c(Cl)c1 | –
25 | – | – | – | 30% | inactive | O=C(Nc1cccc(CNc2nc3ccc(OCCN4CCOCC4)cc3s2)c1)c1cccc(Cl)c1 | –
26 | 0.7 µM | inactive | 44% | – | – | O=C(Nc1ccc(F)cc1)Nc1ccc(CNc2nc3ccc(OCCN4CCOCC4)cc3s2)cc1 | –
27 | 1.2 µM | inactive | 31% | – | – | O=C(Nc1ccc(Cl)cc1)Nc1cccc(CNc2nc3ccc(OCCN4CCOCC4)cc3s2)c1 | –
28 | 3.1 µM | inactive | 37% | – | – | O=C(Nc1ccccc1)Nc1cccc(CNc2nc3ccc(OCCN4CCOCC4)cc3s2)c1 | –
29 | 0.27 µM | inactive | 91% | – | – | O=C(Nc1ccccc1)Nc1ccc(CNc2nc3ccc(OCCN4CCOCC4)cc3s2)cc1 | –
30 | 6.2 µM | – | – | 42% | inactive | O=C(Nc1cccc(CNc2nc3ccc(OCCN4CCOCC4)cc3s2)c1)c1ccc(Cl)cc1 | –
31 | 0.46 µM | inactive | 67% | – | – | O=C(Nc1ccc(CNc2nc3ccc(OCCN4CCOCC4)cc3s2)cc1)Nc1cccc(Cl)c1 | –
32 | 9 µM | – | – | 56% | inactive | O=C(Nc1cccc(CNc2nc3ccc(OCCN4CCOCC4)cc3s2)c1)c1ccc(F)cc1 | –
